B1: N-MORF: entire N-terminal region of MORF (amino acids 1–352), Flag-tag fusion (protein)
chain: MVKLANPLYTEWILEAIQKIKKQKQRPSEERICHAVSTSHGLDKKTVSEQLELSVQDGSVLKVTNKGLASYKDPDNPGRFSSVKPGTFPKSAKGSRGSCNDLRNVDWNKLLRRAIEGLEEPNGSSLKNIEKYLRSQSDLTSTTNNPAFQQRLRLGAKRAVNNGRLLKDGPQYRVNYGSLDGKGAPQYPSAFPSSLPPVSLLPHEKDQPRADPIPICSFCLGTKESNREKKPEELLSCADCGSSGHPSCLKFCPELTTNVKALRWQCIECKTCSACRVQGRNADNMLFCDSCDRGFHMECCDPPLSRMPKGMWICQVCRPKKKGRKLLHEKAAQIKRRYAKPIGRPKNKLKQR
modifications: left off: Flag, end not stated, kept
B2: N-MORFΔPHD1/2: N-MORF (amino acids 1–215) in which the PHD1/2 fingers are deleted, Flag-tag fusion (protein)
chain: MVKLANPLYTEWILEAIQKIKKQKQRPSEERICHAVSTSHGLDKKTVSEQLELSVQDGSVLKVTNKGLASYKDPDNPGRFSSVKPGTFPKSAKGSRGSCNDLRNVDWNKLLRRAIEGLEEPNGSSLKNIEKYLRSQSDLTSTTNNPAFQQRLRLGAKRAVNNGRLLKDGPQYRVNYGSLDGKGAPQYPSAFPSSLPPVSLLPHEKDQPRADPIPI
modifications: left off: Flag, end not stated, kept
B3: GFP-N-MORF: GFP-tagged N-MORF (amino acids 1–352) (protein, UniProt Q8WYB5 1-352, looked up, fragment)
chain: B1 chain
modifications: GFP tag
B4: GFP-N-MORFΔPHD1/2: GFP-tagged N-MORFΔPHD1/2 (amino acids 1–215) (protein, UniProt Q8WYB5 1-215, looked up, fragment)
chain: B2 chain
modifications: GFP tag

Tests used:
[1] = tested on: endogenous H3K14ac / histone H3 in HEK293 cells; assay type: cell-based; conditions: anti-Flag IP, anti-H3K14ac immunoblot
How it was run: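 HEK293 cells were seeded at 300,000 per 6 cm dish and lipofection-transfected with Flag-tagged MORF N-terminal constructs (aa 1–352, or aa 1–215 lacking PHD1/2). After about 48 h, cells were lysed in buffer with 150 mM KCl and immunoprecipitated on anti-Flag M2 agarose. Beads were washed extensively and eluted in 50 mM phosphoric acid. Blots were probed with anti-Flag, anti-H3K14ac and anti-H3. Where indicated, TSA (3 μM) was added to the medium 6 h before harvest.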

HEK293 cells = test: Live green fluorescence microscopy of GFP-MORF constructs; assay type: cell-based; conditions: 18 h post-transfection

Row | Molecule | Co-immunoprecipitation of endogenous H3K14ac [1] | Subcellular localization of GFP-MORF construct (HEK293 cells)
1 | B1 | co-immunoprecipitated endogenous H3K14ac | –
2 | B2 | unable to pull down acetylated histone H3 | –
3 | B3 | – | clearly associated with chromatin forming nuclear speckles
4 | B4 | – | evenly dispersed in the nucleus

From PMC3502708 (Journal of molecular biology, 2012)
